Reference: ChEMBL document CHEMBL1146340, “Synthesis of the 5-phosphono-pent-2-en-1-yl nucleosides: a new class of antiviral acyclic nucleoside phosphonates” (Bioorg Med Chem, 2007)

How the values were obtained:
[1] = Cytotoxicity against human MRC5 cells by neutral red uptake assay; format: cell-based
Summary of the method: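 MRC-5 human lung fibroblasts seeded at 2.5 x 10^4 cells/well and incubated 24 h. Medium then replaced with MEM plus 2% FBS. Drug diluted serially 5-fold from 100 μM to 0.03 μM and exposed for 7 days. Cells stained with neutral red for 1 h, dye solubilized in 1% acetic acid/50% ethanol, OD read at 540 nm. CC50 (50% viability reduction) calculated; mean ± SD of 3 experiments.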

[2] = Specificity index, Ratio of CC50 for MCR5 cells to EC50 for HSV1; format: functional
Summary of the method: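 Ratio of CC50 to EC50, both measured in MRC-5 human lung fibroblasts. […] CC50: neutral red uptake after 7 days, 5-fold dilutions from 100 μM to 0.03 μM, OD 540 nm; mean of 3 experiments.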

SMILES | CC50 [1] [µM] | Selectivity index [2]
CCCCCCCCCCCCCCCCOCCCOP(=O)(O)CC/C=C\Cn1cnc2c(=O)nc(N)[nH]c21 | 12.2 | 2.1
Nc1ncnc2c1ncn2C/C=C\CCP(=O)(O)O | > 100 | 
Cc1cn(C/C=C\CCP(=O)(O)O)c(=O)[nH]c1=O | > 100 | 
CCCCCCCCCCCCCCCCOCCCOP(=O)(O)CC/C=C\Cn1cnc2c(N)ncnc21 | 17.3 | 0.96
Nc1ccn(C/C=C\CCP(=O)(O)O)c(=O)n1 | > 100 | 
CCCCCCCCCCCCCCCCOCCCOP(=O)(O)CC/C=C\Cn1ccc(=O)[nH]c1=O | 51 | 
Nc1nc(=O)c2ncn(C/C=C\CCP(=O)(O)O)c2[nH]1 | > 100 | 
CCCCCCCCCCCCCCCCOCCCOP(=O)(O)CC/C=C\Cn1ccc(N)nc1=O | 11.2 | 2.38
CCCCCCCCCCCCCCCCOCCCOP(=O)(O)CC/C=C\Cn1cc(C)c(=O)[nH]c1=O | 7.4 | 8.22
O=c1nc(O)ccn1C/C=C\CCP(=O)(O)O | > 100 | 
